A selection: hits, their analogues and other compounds. The true share with any hit is near 1.9%.
CHRM4 PAM – human M4 muscarinic receptor positive allosteric modulators, primary screen, CHO-K1 cells, Fluo-8 calcium fluorescence; CHO-K1 hM4/Gqi5, ACh EC20; 0% = ACh EC20, 100% = maximal ACh; 0.4% of 360,000 active; Muscarinic acetylcholine receptor M4 (Homo sapiens), P08173; activation, % at 3 µM;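 active = activation above its plate's cutoff, the mean activation of sample wells plus 3 SD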
Target sequence (P08173 whole entry, looked up): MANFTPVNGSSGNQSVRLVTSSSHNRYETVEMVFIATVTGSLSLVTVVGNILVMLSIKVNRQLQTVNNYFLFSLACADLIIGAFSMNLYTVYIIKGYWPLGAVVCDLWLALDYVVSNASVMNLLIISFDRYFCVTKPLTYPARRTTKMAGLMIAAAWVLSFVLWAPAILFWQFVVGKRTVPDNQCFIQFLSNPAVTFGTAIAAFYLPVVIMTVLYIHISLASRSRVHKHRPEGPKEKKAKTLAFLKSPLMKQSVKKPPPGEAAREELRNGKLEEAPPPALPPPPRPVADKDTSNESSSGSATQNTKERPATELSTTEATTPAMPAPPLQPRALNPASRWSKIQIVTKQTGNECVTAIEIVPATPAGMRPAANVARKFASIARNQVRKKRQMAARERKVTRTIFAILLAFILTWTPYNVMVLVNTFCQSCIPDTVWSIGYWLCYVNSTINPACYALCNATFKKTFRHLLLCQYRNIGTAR
M5 antag – human M5 muscarinic receptor antagonists, primary screen, CHO cells, Fluo-8 calcium fluorescence; AID 624040, 2012; Muscarinic acetylcholine receptor M5 (Homo sapiens), P08912; inhibition, % at 3 µM; CHO-hM5 cells, ACh EC80; 0.59% of 360,000 active;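 active = inhibition above a per-plate cutoff, the mean of that plate's test compounds plus 3 SD, cut at about 27% in these data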
M5 ag – human M5 muscarinic receptor agonists, primary screen, CHO-K1 cells, Fluo-8 calcium fluorescence | CHO-K1 hM5 cells; 0% DMSO wells, 100% maximal acetylcholine response | activation, % at 3 µM | 0.19% of 360,000 active | AID 624037, 2012;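 active = activation above the run's mean over test compounds plus 3 SD, cut at about 23% in these data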;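 also: signal is peak over basal fluorescence ratio across the kinetic read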
CHRM5 PAM – human M5 muscarinic receptor positive allosteric modulators, primary screen, CHO-K1 cells, Fluo-8 calcium fluorescence; activation, % at 3 µM; Muscarinic acetylcholine receptor M5 (Homo sapiens), P08912; CHO-K1 hM5, ACh EC20 PAM; 0% = ACh EC20, 100% = ACh EC100; 0.3% of 360,000 active;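 active = activation above the run cutoff, the mean activation of all test compounds plus 3 SD, cut at about 18% in these data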
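Replicates: One well per compound, no replicates | System: Human M5 receptor in CHO-K1 cells | Benchmarks: Low control EC20 acetylcholine (0%), high control EC100 acetylcholine (100%) | Probe or stimulus: Acetylcholine, EC20 level | Times: Fluo-8 loading 80 min at 37 °C plus 30 min room temperature | Signal: Intracellular calcium via Fluo-8 fluorescence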
M4 antag – human M4 muscarinic receptor antagonists, primary screen, CHO cells, Fluo-8 calcium fluorescence. Muscarinic acetylcholine receptor M4 (Homo sapiens), P08173. inhibition, % at 3 µM. CHO-hM4 cells, ACh EC80. 0.73% of 360,000 active;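 active = inhibition above its plate's cutoff, the mean inhibition of sample wells plus 3 SD, cut at about 27% in these data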
M4 ag – human M4 muscarinic receptor agonists, primary screen, CHO-K1 cells, Fluo-8 calcium fluorescence | CHO-K1 hM4/Gqi5; vehicle 0%, full acetylcholine response 100% | Muscarinic acetylcholine receptor M4 (Homo sapiens), P08173 | AID 624127, 2012 | activation, % at 3 µM | 0.14% of 360,000 active;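 active = activation above the run mean over all test wells plus 3 SD, cut at about 32% in these data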;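 also: peak over basal fluorescence ratio per well then scaled between controls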
Numbers stand for hits; - = inactive.

SMILES | CHRM4 PAM | M5 antag | M5 ag | CHRM5 PAM | M4 antag | M4 ag
CC(C)CNS(=O)(=O)c1ccc(CCC(=O)NC2CCCCC2)cc1 | - | - | - | 19.8 | - | -
CC(=O)NCCNc1nc2cc(-c3ccsc3)sc2c(=O)n1C | - | - | - | - | - | -
CN1CC(=O)N(CC(=O)NCc2ccc(F)cc2)c2ccccc2C1=O | - | - | - | - | - | -
C/C(=N/OC(=O)c1c(-c2ccccc2Cl)noc1C)c1cnccn1 | - | - | - | - | 34 | -
CCCN(C)C1CN(Cc2cn(Cc3ccc(OC)cc3)nn2)S(=O)(=O)C1 (stereo not drawn) | - | - | - | - | - | -
CCS(=O)(=O)c1ncc(Cl)c(C(=O)Nc2ccc(S(=O)(=O)N(C)c3ccccc3)cc2)n1 | - | - | - | - | 59.4 | -
COc1cc(/C=C/C(=O)/C=C(O)/C=C/c2ccc(O)c(OC)c2)ccc1O | - | 37 | 39 | - | 32 | 44
CC1CC2C3CCC4=CC(=O)C=CC4(C)C3(F)C(O)CC2(C)C1(O)C(=O)CO (stereo not drawn) | - | - | - | - | - | -
COc1cc(CNCCO)ccc1OCCc1ccccc1 | 20 | - | - | - | 29 | -
CC1=C(C(=O)N(C)C)CC(CC(=O)NCCCCc2ccccc2)C(=O)N1CCCN1CCCC1=O (stereo not drawn) | 22 | - | - | - | - | -
Cc1ccc(-n2cccc2/C=C2/C(=N)N3C(=NC2=O)SN=C3S(C)(=O)=O)cc1Cl | - | 28.1 | - | 19.4 | 30.9 | -
CC1=[N+](C)c2c(ccc3cccnc23)C1(C)C | - | 37 | - | - | 35 | -
COc1cc(NC(=O)c2ccc(N3CC4CC(C3)c3cccc(=O)n3C4)c(NC(=O)c3ccncc3)c2)cc(OC)c1OC (stereo not drawn) | - | - | - | - | - | -
O=C1NC(=S)NC1=Cc1ccccc1O | - | 30.9 | 109.5 | - | - | 133.7
CCCCN(CCCC)CCCN1CC(=O)N2[C@@H](Cc3c([nH]c4ccccc34)C2(C)C)C1=O | - | - | - | - | 86 | -
COc1cccc(Nc2nnc(SCC(=O)Nc3sccc3C(N)=O)s2)c1 | - | - | - | - | 28.9 | -
COc1ccc(NC(=O)CN(C)C(=O)c2cc(C)on2)cc1 | - | - | - | - | - | -
Cc1ccccc1CS(=O)(=O)c1ncc(Cl)c(C(=O)Nc2ccc(F)cc2)n1 | - | - | - | - | 29.1 | -
CN1CCN(CCC(=O)N2c3ccccc3Sc3ccc(Cl)cc32)CC1 | - | - | - | - | - | -
Cc1ccc(N(C(=O)CNC(=O)c2ccco2)C(C(=O)NC2CCCCC2)c2cccnc2)cc1 (stereo not drawn) | - | - | - | - | - | -
CCN1CCN(CC(=O)Nc2ccc3c(c2)OCCO3)C(=O)C1=O | 31 | - | - | - | - | -
COCCCN1CCN(C2Cc3ccccc3Sc3ccc(Cl)cc32)CC1 (stereo not drawn) | - | 30 | - | - | - | -
CCOC(=O)CN1C(=O)CSc2ccccc21 | - | - | - | - | 33 | -
Cc1ccc(N(C(=O)CS(=O)CC(=O)Nc2ccc(F)cc2)C(C(=O)NC2CCCCC2)c2ccco2)cc1 (stereo not drawn) | - | - | - | - | - | -
CC(C)Cc1ccc(C(C)C(=O)Nc2ccccc2O)cc1 (stereo not drawn) | - | 50 | 41 | - | 38 | 43
SMILES | CHRM4 PAM | M5 antag | M5 ag | CHRM5 PAM | M4 antag | M4 ag
CCNc1nc(NC#N)nc(SCC(=O)OCC)n1 | - | - | - | - | - | -
CCc1nc2ccccc2n1CC(=O)NC1CCS(=O)(=O)C1 (stereo not drawn) | - | - | - | - | - | -
Cc1ccc(Sc2c([N+](=O)[O-])ncn2C)cc1 | - | - | - | - | - | -
Cc1ccccc1CCN1CCCC(CN(C)C(=O)c2ccc3ncccc3c2)C1 (stereo not drawn) | - | - | - | - | - | -
O=C(CSc1nc2ccccc2o1)N1c2ccccc2Sc2ccc(C(F)(F)F)cc21 | - | - | - | - | - | -
Cc1cc(C(=O)Nc2cccc(C)c2C)c2ccccc2n1 | - | - | - | - | - | -
CCOC(=O)C(=O)c1cn(C2OCC(OC(C)=O)C(OC(C)=O)C2OC(C)=O)c2ccccc12 (stereo not drawn) | 22.0 | - | - | - | - | -
COc1ccc(-c2coc3c(C(=O)NCc4ccc(OC)c(OC)c4)cccc23)c(C)c1 | - | 36 | - | - | 37 | -
CC(C)(C)[C@H]1C=C(C(=O)N2CCN(Cc3ccc4c(c3)OCO4)CC2)O[C@@H](OCCCCO)C1 | - | - | - | 20 | - | -
COc1ccccc1CC(=O)NNS(=O)(=O)c1ccccc1[N+](=O)[O-] | - | - | - | - | - | -
CCOC(=O)C1(C)CCCCN1C(=O)c1ccoc1 (stereo not drawn) | - | - | - | - | - | -
COc1ccccc1N1C(=O)c2cccc3c(N(C)CCO)ccc(c23)C1=O | - | - | 23.9 | - | - | -
CCC(=O)NC(C)C(c1cccs1)N1CCOCC1 (stereo not drawn) | - | - | - | - | - | -
Cc1ccc(CNC(=O)c2cccc3c2C(=O)c2ccc(N4CCCCC4)cc2S3(=O)=O)cc1 | - | 32 | 61 | - | - | 99
COc1cc(/C=C/C(=O)O)cc(S(=O)(=O)NC2CCCC2)c1OC | - | - | - | - | 98 | -
O=C(Nc1ccccc1C(=O)O)C1=NN=CC1 | - | - | - | - | - | -
